# Results published in ChEMBL document CHEMBL3102739, “Synthesis and antiproliferative activity of conformationally restricted 1,2,3-triazole analogues of combretastatins in the sea urchin embryo model and against human cancer cell lines” (Bioorg Med Chem, 2014).
# Tests used:
# [1] = Cytotoxicity against human SH-SY5Y cells assessed as cell viability after 48 hrs; type: functional, cell-based
# Paracentrotus lividus [2] = assay: Antimitotic activity against sea urchin embryo model assessed as cleavage arrest of fertilized egg compound treated at 8 to 20 mins post-fertilization and 45 to 55 mins prior to first mitotic cycle completion measured 2.5 to 5.5 hrs post-fertilization; type: functional
# Summary of the method: (§1)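 Fertilized eggs are exposed 8–20 min after fertilization to 2-fold decreasing concentrations. Stocks are 10 mM in DMSO, then diluted 10-fold in 95% EtOH; final DMSO is at most 0.05% and EtOH at most 1%. Embryos are kept as a monolayer, up to 2000 embryos/mL, in filtered seawater at room temperature. The value is the threshold concentration giving cleavage alteration, embryo death before hatching or full mitotic arrest. Duplicates were run.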
# Paracentrotus lividus [3] = assay: Antimitotic activity against sea urchin embryo model assessed as cleavage alteration of fertilized egg compound treated at 8 to 20 mins post-fertilization and 45 to 55 mins prior to first mitotic cycle completion measured 2.5 to 5.5 hrs post-fertilization; type: functional; summary of the method: as §1
# Paracentrotus lividus [4] = assay: Antimitotic activity against sea urchin embryo free-swimming blastula model assessed as embryo spinning compound treated at 8 to 10 hrs post-fertilization measured after 0.25 to 20 hrs; type: functional, Blastula stage
smiles,measurement,setting,value
COc1ccc(-n2nncc2-c2cc(OC)c(OC)c(OC)c2)cc1,IC50,[1],> 1000 nM
same,EC,Paracentrotus lividus [2],4 µM
same,EC,Paracentrotus lividus [3],1 µM
same,EC,Paracentrotus lividus [4],>4 µM
